Laboratory results as given in ChEMBL document CHEMBL1770107, “Design and synthesis of antifungal benzoheterocyclic derivatives by scaffold hopping” (2011).
≈ marks a conversion by molar mass, not a printed value.

Tests used:
Assay type in all cases: functional
Aspergillus fumigatus = assay: Antimicrobial activity against Aspergillus fumigatus after 7 days by NCCLS method; conditions: 168 h
Procedure, shortened: (§1)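 Broth serial-dilution MIC in 96-well plates, RPMI 1640 buffered with 0.165 M MOPS. Strains from ATCC or clinical isolates; fluconazole reference. MIC = lowest concentration giving ≥80% growth inhibition (turbidity) versus drug-free control. Read at 24 h for Candida spp., 72 h for C. neoformans, 7 days for filamentous fungi.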

Pichia kudriavzevii = assay: Antimicrobial activity against Candida krusei after 24 hrs by NCCLS method; procedure, shortened: as §1
Cryptococcus neoformans = assay: Antimicrobial activity against Cryptococcus neoformans after 72 hrs by NCCLS method; procedure, shortened: as §1
Candida tropicalis = assay: Antimicrobial activity against Candida tropicalis after 24 hrs by NCCLS method; procedure, shortened: as §1
Candida parapsilosis = assay: Antimicrobial activity against Candida parapsilosis after 24 hrs by NCCLS method; conditions: Lodderomyces parapsilosis; procedure, shortened: as §1
Candida albicans [1] = assay: Antimicrobial activity against Candida albicans after 24 hrs by NCCLS method; procedure, shortened: as §1
Nannizzia gypsea = assay: Antimicrobial activity against Microsporum gypseum after 7 days by NCCLS method; conditions: 168 h; procedure, shortened: as §1
Candida albicans [2] = assay: Antimicrobial activity against fluconazole resistant Candida albicans clinical isolate after 24 hrs by NCCLS method
Procedure, shortened: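 Broth serial dilution in RPMI 1640 buffered with 0.165 M MOPS; clinical isolate. MIC80 is the lowest concentration giving 80% or greater turbidity reduction relative to the drug-free growth control, read at 24 h for Candida. Fluconazole is the reference drug.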

Trichophyton rubrum = assay: Antimicrobial activity against Trichophyton rubrum after 7 days by NCCLS method; conditions: 168 h; procedure, shortened: as §1

SMILES	MIC80 (Aspergillus fumigatus) [mg/L]	MIC80 (Pichia kudriavzevii) [mg/L]	MIC80 (Cryptococcus neoformans) [mg/L]	MIC80 (Candida tropicalis) [mg/L]	MIC80 (Candida parapsilosis) [mg/L]	MIC80 (Candida albicans [1]) [mg/L]	MIC80 (Nannizzia gypsea) [mg/L]	MIC80 (Candida albicans [2]) [mg/L]	MIC80 (Trichophyton rubrum) [mg/L]
CCCCCCN1CCc2c(c3cc(C)ccc3n2C)C1	64 (≈ 225 µM)	16 (≈ 56.2 µM)	64 (≈ 225 µM)	64 (≈ 225 µM)	64 (≈ 225 µM)	64 (≈ 225 µM)	–	–	–
CCCCCCNCc1nc2ccccc2o1	> 64	–	64 (≈ 275 µM)	64 (≈ 275 µM)	–	64 (≈ 275 µM)	16 (≈ 68.9 µM)	> 64	16 (≈ 68.9 µM)
OC(Cn1cncn1)(Cn1cncn1)c1ccc(F)cc1F [FLUCONAZOLE]	> 64	0.5 (≈ 1.63 µM)	1 (≈ 3.27 µM)	1 (≈ 3.27 µM)	1 (≈ 3.27 µM)	1 (≈ 3.27 µM)	16 (≈ 52.2 µM)	–	4 (≈ 13.1 µM)
CCCCCCCCNCc1nc2ccccc2o1	32 (≈ 123 µM)	–	1 (≈ 3.84 µM)	16 (≈ 61.4 µM)	–	64 (≈ 246 µM)	8 (≈ 30.7 µM)	64 (≈ 246 µM)	4 (≈ 15.4 µM)
CCCCCCNCc1nc2ccccc2s1	> 64	–	64 (≈ 258 µM)	64 (≈ 258 µM)	–	64 (≈ 258 µM)	64 (≈ 258 µM)	64 (≈ 258 µM)	64 (≈ 258 µM)
CCCCCCN1CCc2c(c3cc(Br)ccc3n2C)C1	64 (≈ 183 µM)	> 64	> 64	> 64	> 64	> 64	–	–	–
CCCCCCCCN1CCc2c(c3cc(Cl)ccc3n2C)C1	> 64	64 (≈ 192 µM)	> 64	> 64	64 (≈ 192 µM)	> 64	–	–	–
CCCCCCCNCc1nc2ccccc2[nH]1	> 64	–	64 (≈ 261 µM)	> 64	–	> 64	> 64	32 (≈ 130 µM)	64 (≈ 261 µM)
CCCCCCCCNCc1nc2ccccc2[nH]1	32 (≈ 123 µM)	–	16 (≈ 61.7 µM)	16 (≈ 61.7 µM)	–	> 64	16 (≈ 61.7 µM)	16 (≈ 61.7 µM)	16 (≈ 61.7 µM)
CCCCCCN1CCc2c(c3cc(I)ccc3n2C)C1	> 64	> 64	> 64	> 64	64 (≈ 161 µM)	> 64	–	–	–
CCCCCCCCn1cnc2ccc(C)cc2c1=O	> 64	> 64	> 64	> 64	> 64	> 64	–	–	–
CCCCCCCN1CCc2c(c3cc(Cl)ccc3n2C)C1	> 64	> 64	> 64	> 64	> 64	> 64	–	–	–
CCCCCCCCN1CCc2c(c3cc(Br)ccc3n2C)C1	> 64	> 64	64 (≈ 170 µM)	> 64	16 (≈ 42.4 µM)	64 (≈ 170 µM)	–	–	–
CCCCCCCCN1CCc2c(c3cc(I)ccc3n2C)C1	> 64	64 (≈ 151 µM)	> 64	> 64	16 (≈ 37.7 µM)	64 (≈ 151 µM)	–	–	–
CCCCCCCN1CCc2c(c3cc(F)ccc3n2C)C1	64 (≈ 212 µM)	> 64	> 64	> 64	64 (≈ 212 µM)	64 (≈ 212 µM)	–	–	–
CCCCCCCCN1CCc2c(c3cc(C)ccc3n2C)C1	16 (≈ 51.2 µM)	64 (≈ 205 µM)	> 64	64 (≈ 205 µM)	16 (≈ 51.2 µM)	16 (≈ 51.2 µM)	–	–	–
CCCCCCN1CCc2c(c3cc(Cl)ccc3n2C)C1	64 (≈ 210 µM)	64 (≈ 210 µM)	> 64	> 64	> 64	> 64	–	–	–
CCCCCCCN1CCc2c(c3cc(C)ccc3n2C)C1	16 (≈ 53.6 µM)	64 (≈ 214 µM)	> 64	64 (≈ 214 µM)	16 (≈ 53.6 µM)	16 (≈ 53.6 µM)	–	–	–
CCCCCCN1CCc2c(c3cc(F)ccc3n2C)C1	> 64	> 64	> 64	> 64	> 64	> 64	–	–	–
CCCCCCn1cnc2ccc(C)cc2c1=O	> 64	> 64	> 64	> 64	> 64	> 64	–	–	–
CCCCCCCNCc1nc2ccccc2o1	64 (≈ 260 µM)	–	16 (≈ 64.9 µM)	64 (≈ 260 µM)	–	64 (≈ 260 µM)	16 (≈ 64.9 µM)	64 (≈ 260 µM)	16 (≈ 64.9 µM)
CCCCCCCn1cnc2ccc(C)cc2c1=O	64 (≈ 248 µM)	> 64	> 64	> 64	> 64	> 64	–	–	–
CCCCCCCN1CCc2c(c3cc(I)ccc3n2C)C1	> 64	> 64	> 64	> 64	64 (≈ 156 µM)	> 64	–	–	–
CCCCCCNCc1nc2ccccc2[nH]1	> 64	–	> 64	> 64	–	1 (≈ 4.32 µM)	> 64	> 64	64 (≈ 277 µM)
CCCCCCCCNCc1nc2ccccc2s1	> 64	–	16 (≈ 57.9 µM)	64 (≈ 232 µM)	–	64 (≈ 232 µM)	64 (≈ 232 µM)	> 64	16 (≈ 57.9 µM)
CCCCCCCNCc1nc2ccccc2s1	> 64	–	64 (≈ 244 µM)	64 (≈ 244 µM)	–	64 (≈ 244 µM)	16 (≈ 61 µM)	32 (≈ 122 µM)	16 (≈ 61 µM)
CCCCCCCCN1CCc2c(c3cc(F)ccc3n2C)C1	> 64	> 64	> 64	> 64	64 (≈ 202 µM)	64 (≈ 202 µM)	–	–	–
CCCCCCCN1CCc2c(c3cc(Br)ccc3n2C)C1	> 64	> 64	64 (≈ 176 µM)	> 64	64 (≈ 176 µM)	> 64	–	–	–
